Measurements from paper PMC11561146 (Communications Biology, 2024).
“Also recorded” adds a separate entry of the source.

Legend:
TrK13-WT [1] = target: T1, TrK13-WT (Plasmodium falciparum, UniProt Q8IDQ2); assay type: binding; conditions: TrK13-WT 10 µM, 10-fold molar excess of competitor
T1 sequence (Q8IDQ2 189-726): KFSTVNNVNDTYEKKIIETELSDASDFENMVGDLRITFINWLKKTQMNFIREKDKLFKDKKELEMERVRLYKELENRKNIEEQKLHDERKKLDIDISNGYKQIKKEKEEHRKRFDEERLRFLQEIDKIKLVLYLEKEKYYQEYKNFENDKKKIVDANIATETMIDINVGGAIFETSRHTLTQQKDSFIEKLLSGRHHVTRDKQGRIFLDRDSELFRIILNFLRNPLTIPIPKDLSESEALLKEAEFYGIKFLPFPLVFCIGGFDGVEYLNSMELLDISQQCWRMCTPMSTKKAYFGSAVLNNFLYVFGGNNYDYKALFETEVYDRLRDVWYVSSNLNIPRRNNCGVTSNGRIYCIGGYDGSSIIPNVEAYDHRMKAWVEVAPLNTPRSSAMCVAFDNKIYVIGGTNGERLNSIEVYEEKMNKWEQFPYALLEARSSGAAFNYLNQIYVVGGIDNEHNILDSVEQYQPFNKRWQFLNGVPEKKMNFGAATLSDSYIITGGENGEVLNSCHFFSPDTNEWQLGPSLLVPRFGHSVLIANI
Method in brief: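 TrK13-WT (10 µM) was preincubated for 1 h at RT with 100 µM reduced heme or a heme analog. Hemin-agarose beads (50% v/v suspension) were then added for 1 h at RT, rotating, in MOPS pH 7.4. Beads were washed five times with MOPS. Bound protein was eluted in Laemmli buffer and resolved by SDS-PAGE with Coomassie staining. Band pixel intensity was expressed relative to the no-competitor band, set as 100%.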

heme-bound TrK13-WT = test: Detection of AAS by UV-visible spectrophotometry; assay type: biochemical, Plasmodium falciparum; conditions: for increase in the intensity of the 380 nm peak vs heme-bound protein without ART: 200 µM ART or DOA, 30 min, after G-25 desalting
[2] = tested on: TrK13-QNG (E688Q-E691N-H697G); test: Ferene S colorimetric assay of iron binding; design: species or system Plasmodium falciparum; conditions: Ferene S assay with FAS
[3] = tested on: recombinant TrK13-WT protein; test: Ferene S colorimetric assay of iron binding; design: species or system Plasmodium falciparum; conditions: TrK13-WT 5 μM, 30-times molar excess (150 μM) FAS, G-25 desalted
[4] = tested on: recombinant TrK13-WT protein; test: UV-visible spectrophotometry of TrK13-WT with metal salts; assay type: binding, Plasmodium falciparum; conditions: TrK13-WT 5 μM, metal salt 500 μM (100-times molar excess)
[5] = Detection of ART activated species; assay type: biochemical; conditions: heme: ART or derivative 1:1.20, 30 min, reducing conditions
Method in brief: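 Heme under reducing conditions was reacted with test compound for 30 min, with no protein. Mixtures were run on a C4 column at 1 mL/min using a 0.05% TFA water/acetonitrile gradient (A/B 63/37 to 52/48 over 15 min, then 15 min hold), with Soret detection at 410 nm. Free heme and AAS peaks were integrated, and AAS was given as a percentage of heme by AUC; mean ± SD, three independent experiments.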

heme-BSA complex = heme-BSA complex (Bos taurus, UniProt P02769); test: Detection of AAS by UV-visible spectrophotometry; assay type: biochemical; conditions: ART, 30 min
Method in brief: (§1)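 Purified recombinant protein (10 µM) is incubated for 1 h at room temperature with or without equimolar dithionite-reduced heme (or Zn-PPIX). It is then desalted on a G-25 spin column to remove unbound heme. The >5 kDa eluate is incubated with 200 µM ART or DOA for 30 min. Spectra are scanned at 250–700 nm for the Soret peak, with no-heme and no-ART controls.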

TrK13-WT [6] = target: T1, TrK13-WT; test: UV-visible spectrophotometry of heme binding
heme bound to TrK13-WT = test: Detection of AAS by HPLC, protein-bound heme after G-25 desalting; assay type: biochemical, Plasmodium falciparum; conditions: heme-TrK13 mixture desalted (G-25) before ART addition
Method in brief: (§2)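 Recombinant TrK13 protein (10 µM) was incubated with 60 µM reduced heme for 30 min at 37°C. Unbound heme was removed on a G-25 desalting column, then 72 µM test compound was added for another 30 min. Products were separated on a C4 column at 1 mL/min with 0.05% TFA water/acetonitrile (A/B 63/37 to 52/48 over 15 min, then 15 min hold). Detection was at 410 nm. AAS was expressed as a percentage of heme peak area (AUC); mean ± SD, three independent experiments.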

heme-PfHRP2 complex = test: Detection of AAS by UV-visible spectrophotometry; assay type: biochemical, Plasmodium falciparum; conditions: ART, 30 min
heme-TrK13-R539T complex = test: Detection of AAS by UV-visible spectrophotometry; assay type: biochemical, Plasmodium falciparum; conditions: 200 µM ART, 30 min
Method in brief: as §1

heme-TrK13-C580Y complex = test: Detection of AAS by UV-visible spectrophotometry; assay type: biochemical, Plasmodium falciparum; conditions: 200 µM ART, 30 min
Method in brief: as §1

[7] = tested on: heme bound to TrK13-R539T; test: Detection of AAS by HPLC, protein-bound heme after G-25 desalting; assay type: biochemical, Plasmodium falciparum; conditions: heme-TrK13 mixture desalted (G-25) before ART addition
Method in brief: as §2

heme-bound TrK13-A578S = test: Detection of AAS by UV-visible spectrophotometry; assay type: biochemical, Plasmodium falciparum; conditions: 200 µM ART, 30 min
Method in brief: as §1

TrK13-C580Y = target: T2, TrK13-C580Y (Plasmodium falciparum, UniProt Q8IDQ2, C580Y); test: Tryptophan fluorescence quenching by heme; assay type: binding
T2 sequence (Q8IDQ2 189-726 C580Y): T1 sequence (Q8IDQ2 189-726)

TrK13-R539T = target: T3, TrK13-R539T (Plasmodium falciparum, UniProt Q8IDQ2, R539T); test: Tryptophan fluorescence quenching by heme; assay type: binding
T3 sequence (Q8IDQ2 189-726 R539T): T1 sequence (Q8IDQ2 189-726)

TrK13-WT [8] = target: T1, TrK13-WT; test: Tryptophan fluorescence quenching by heme; assay type: binding
TrK13-A578S = target: T4, TrK13-A578S (Plasmodium falciparum, UniProt Q8IDQ2, A578S); test: Tryptophan fluorescence quenching by heme; assay type: binding
T4 sequence (Q8IDQ2 189-726 A578S): T1 sequence (Q8IDQ2 189-726)

[9] = protein 10 µM, heme 0–5 µM, excitation 295 nm
[10] = tryptophan fluorescence quenching

heme-BSA complex, sequence (P02769 25-607, one chain of several): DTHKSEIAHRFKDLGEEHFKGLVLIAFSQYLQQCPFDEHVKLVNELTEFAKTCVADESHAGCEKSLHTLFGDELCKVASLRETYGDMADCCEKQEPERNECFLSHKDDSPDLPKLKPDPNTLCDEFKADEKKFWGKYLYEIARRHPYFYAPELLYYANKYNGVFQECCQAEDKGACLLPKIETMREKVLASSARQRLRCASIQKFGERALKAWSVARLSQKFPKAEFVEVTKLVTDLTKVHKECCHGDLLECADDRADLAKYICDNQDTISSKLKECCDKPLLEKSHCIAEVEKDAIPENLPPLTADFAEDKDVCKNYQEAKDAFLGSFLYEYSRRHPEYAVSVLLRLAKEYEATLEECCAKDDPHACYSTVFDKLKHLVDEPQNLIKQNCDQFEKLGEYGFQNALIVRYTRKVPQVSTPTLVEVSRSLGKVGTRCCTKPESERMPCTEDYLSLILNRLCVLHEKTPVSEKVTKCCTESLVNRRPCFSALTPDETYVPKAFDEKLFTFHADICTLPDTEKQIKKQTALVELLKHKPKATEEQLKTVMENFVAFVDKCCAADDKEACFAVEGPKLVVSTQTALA

C=CC1=C(C)c2cc3[n-]c(cc4[n-]c(cc5nc(cc1n2)C(C)=C5C=C)c(C)c4CCC(=O)O)c(CCC(=O)O)c3C.[Zn+2] [Zn-PPIX]
inhibition of TrK13-WT binding to hemin-agarose beads (TrK13-WT [1]): ~ 65%
increase in absorbance at 380 nm on ART addition, Zn-PPIX instead of heme (heme-bound TrK13-WT; TrK13-WT with Zn-PPIX, then ART): no increase

O=S(=O)([O-])[O-].O=S(=O)([O-])[O-].[Fe+2].[NH4+].[NH4+] [FAS, ferrous ammonium sulfate]
reduction in absorbance at 595 nm in TrK13-QNG compared to TrK13-WT [2]: ~ 33%
increase in the absorbance at 595 nm in the eluate vs FAS alone or TrK13-WT alone controls [3]: Approximately 10 fold
increase in the absorbance of TrK13-WT at 280 nm relative to TrK13-WT alone (no salts) [4]: 5.82 times

C[C@H]1[C@@H](O)O[C@@H]2O[C@@]3(C)CC[C@H]4[C@H](C)CC[C@@H]1[C@@]24OO3 [DHA, dihydroartemisinin]
AAS peaks in the HPLC chromatogram at 410 nm [5]: additional peaks

C[C@@H]1CC[C@H]2[C@@H](C)C(=O)O[C@@H]3O[C@@]4(C)CC[C@@H]1[C@]32OO4 [ART, artemisinin]
AAS formation (peak absorbance at 380 nm) (heme-BSA complex): no AAS formation
increase in the intensity of the 380 nm peak vs heme-bound protein without ART (heme-bound TrK13-WT): ~ 42%
increment in the 380 nm absorbance peak after addition of ART (heme-bound TrK13-WT; Fe^3+ hemin not pre-reduced to Fe^2+ heme): No increment
changes in the spectral profile of TrK13-WT at 250–700 nm (direct interaction) (TrK13-WT [6]; TrK13-WT 10 µM with excess (200 µM) ART, no heme): no visible changes
Percentage of AAS versus heme (area under the curve) (heme bound to TrK13-WT): ~ 50%
AAS formation (peak absorbance at 380 nm) (heme-PfHRP2 complex): no AAS formation
increase in peak intensity at 380 nm (heme-TrK13-R539T complex): barely detectable increase
increase in peak intensity at 380 nm (heme-TrK13-C580Y complex): barely detectable increase
AAS peaks in the HPLC chromatogram at 410 nm [5]: additional peaks
Percentage of AAS versus heme (area under the curve) [7]: ~ 30%
increase in peak intensity at 380 nm (heme-bound TrK13-A578S): ~ 176%

C=CC1=C(C)c2cc3[nH]c(cc4nc(cc5[nH]c(cc1n2)c(C)c5CCC(=O)O)C(CCC(=O)O)=C4C)c(C)c3C=C [PPIX, protoporphyrin IX]
inhibition of TrK13-WT binding to hemin-agarose beads (TrK13-WT [1]): ~ 50%

O=S(=O)([O-])[O-].O=S(=O)([O-])[O-].[Fe+3].[NH4+] [FES, ferric ammonium sulfate]
increase in the absorbance of TrK13-WT at 280 nm relative to TrK13-WT alone (no salts) [4]: 12.84 times

C[C@@H]1CC[C@H]2[C@@H](C)C(=O)O[C@@H]3O[C@@]4(C)CC[C@@H]1[C@]32O4 [DOA, deoxyartemisinin]
increase in the intensity of the 380 nm peak vs heme-bound protein without ART (heme-bound TrK13-WT): no increase; also recorded: no hyperchromic shift

C=CC1=C(C)c2cc3[nH]c(cc4nc(cc5[nH]c(cc1n2)c(C)c5C=C)C(C)=C4CCC(=O)O)c(CCC(=O)O)c3C.[Fe+3] [heme, ferrous protoporphyrin IX]
Stern-Volmer quenching constant (KSV) (TrK13-C580Y; [9]): 1.75 µM⁻¹
Association constant (Ka) (TrK13-C580Y; [10]): 1.47E + 07 M^-1
Stern-Volmer quenching constant (KSV) (TrK13-R539T; [9]): 1.17 µM⁻¹
Association constant (Ka) (TrK13-R539T; [10]): 7.86E + 07 M^-1
Stern-Volmer quenching constant (KSV) (TrK13-WT [8]; [9]): 0.59 µM⁻¹
Association constant (Ka) (TrK13-WT [8]; [10]): 1.35E + 11 M^-1
Kd (TrK13-WT [6]; read-out: Kd (double reciprocal plot of 1/ΔA versus 1/[heme]), TrK13-WT 10 µM titrated with heme 0-26 µM, G25 desalted): 36.22 ± 0.1 nM
Stern-Volmer quenching constant (KSV) (TrK13-A578S; [9]): 0.66 µM⁻¹
Association constant (Ka) (TrK13-A578S; [10]): 2.88E + 11 M^-1
